Results gathered from unrelated publications.
Organism: Staphylococcus aureus
Effect on: microbial growth

| SMILES | technique | strain | concentration | time | inhibition zone |
| --- | --- | --- | --- | --- | --- |
| CC(C)Cc1nn(-c2nc3ccc(Br)cc3s2)c2c1C(=O)c1ccccc1-2 | well diffusion | NCIM5021 | 125 µg/mL | – | 11 mm |
| COc1cc(C=CC(=O)CC(c2ccc([N+](=O)[O-])cc2)n2ccnc2)ccc1O (stereo not shown) | disc diffusion | ATCC29213 | 250 µg/mL | – | 6 mm |
| CC[C@H]1OC(=O)[C@H](C)[C@@H](O[C@H]2C[C@@](C)(OC)[C@@H](O)[C@H](C)O2)[C@H](C)[C@@H](O[C@@H]2O[C@H](C)C[C@H](N(C)C)[C@H]2O)[C@](C)(O)C[C@@H](C)/C(=N\OCOCCOC)[C@H](C)[C@@H](O)[C@]1(C)O | disc diffusion | ATCC6538 | 20000 µg/mL | 24 h | 20 mm |
| COc1cc(C=Cc2cc(-c3ccc(N(C)C)cc3)nc(O)n2)ccc1O | disc diffusion | ATCC29213 | 250 µg/mL | – | 6 mm |
| CC(C)c1nn(-c2nc3ccccc3s2)c2c1C(=O)c1ccccc1-2 | well diffusion | NCIM5021 | 125 µg/mL | – | 10 mm |
| CC(=O)C1=C(C)N2NC(C)(c3ccccc3O)N(C(Cc3c[nH]c4ccccc34)C(=O)O)C2=NC1c1ccc(Cl)cc1 (stereo not shown) | – | ATCC25923 | 15 µg/mL | 24 h | 33 mm |
| COc1ccc2nc(-n3nc(C)c4c3-c3ccccc3C4=O)sc2c1 | well diffusion | NCIM5021 | 125 µg/mL | – | 11 mm |
| N#Cc1c(-c2ccc(Cl)cc2)nc2n(c1=O)NC(c1ccccc1O)N2C(Cc1c[nH]c2ccccc12)C(=O)O (stereo not shown) | – | ATCC25923 | 15 µg/mL | 24 h | 32 mm |
| CN[C@H](CC(C)C)C(=O)N[C@H]1C(=O)N[C@@H](CC(N)=O)C(=O)N[C@H]2C(=O)N[C@H]3C(=O)N[C@H](C(=O)N[C@H](C(=O)O)c4cc(O)cc(O)c4-c4cc3ccc4O)[C@H](O)c3ccc(c(Cl)c3)Oc3cc2cc(c3O[C@@H]2O[C@H](CO)[C@@H](O)[C@H](O)[C@H]2O[C@H]2C[C@](C)(N)[C@H](O)[C@H](C)O2)Oc2ccc(cc2Cl)[C@H]1O | disc diffusion | ATCC29213 | 15.6 µg/disc | 24 h | 16 mm |
| CCOC(=O)C1=C(C)N2NC(c3ccccc3O)N(C(Cc3c[nH]c4ccccc34)C(=O)O)C2=NC1c1ccc(Cl)cc1 (stereo not shown) | – | ATCC25923 | 10 µg/mL | 24 h | 19 mm |
| [H]/N=C(/N)N[C@H]1[C@H](O)[C@@H](O)[C@H](O[C@@H]2O[C@@H](C)[C@](O)(C=O)[C@H]2O[C@@H]2O[C@@H](CO)[C@H](O)[C@@H](O)[C@@H]2NC)[C@@H](N/C(N)=N\[H])[C@@H]1O | well diffusion | NCIM5021 | 125 µg/mL | – | 20 mm |
| CC(=O)C1=C(C)N2NC(c3ccccc3O)N(C(Cc3c[nH]c4ccccc34)C(=O)O)C2=NC1c1ccc(Cl)cc1 (stereo not shown) | – | ATCC25923 | 10 µg/mL | 24 h | 19 mm |
| Cc1ccc2nc(-n3nc(C(C)C)c4c3-c3ccccc3C4=O)sc2c1 | well diffusion | NCIM5021 | 500 µg/mL | – | 13 mm |
| CC(C(=O)O)N1c2nc(-c3ccc(Cl)cc3)c(C#N)c(=O)n2NC1c1ccccc1O (stereo not shown) | – | ATCC25923 | 10 µg/mL | 24 h | 14 mm |
| COc1cc(C=CC(=O)CC(c2ccc(N(C)C)cc2)n2ccnc2)ccc1O (stereo not shown) | disc diffusion | ATCC29213 | 250 µg/mL | – | 9 mm |
| CC(C(=O)O)N1C2=NC(c3ccc(Cl)cc3)C3=C(OC(C)(C)OC3=O)N2NC1(C)c1ccccc1O (stereo not shown) | – | ATCC25923 | 15 µg/mL | 24 h | 24 mm |
| Cc1cc(N)c2ccccc2[n+]1CCCCCCCCCC[n+]1c(C)cc(N)c2ccccc21 | disc diffusion | – | 50 µg/disc | – | 9 mm |
| CC1(C)S[C@@H]2[C@H](NC(=O)[C@H](N)c3ccc(O)cc3)C(=O)N2[C@H]1C(=O)O | disc diffusion | ATCC29213 | 250 µg/mL | – | 9.37 mm |
| Cc1nn(-c2nc3ccccc3s2)c2c1C(=O)c1ccccc1-2 | well diffusion | NCIM5021 | 1000 µg/mL | – | 11 mm |
